One assay concerns the target Axin-1 (Mus musculus) (UniProt O35625). The experiment in a line: Inhibition of HLY179 binding to mouse His6-tagged AXIN DAX domain expressed in Escherichia coli at 80 uM after 1 to 2 hrs by Western blot analysis. (Immunoblotting shows a protein as a band on a membrane.)
Assay [1] has as its system HEK293. The experiment in a line: Activation of Wnt/beta-catenin signaling pathway (unknown origin) expressed in HEK293 cells harboring pEGFP-C1/TOP Flash/LacZ in Wnt3a conditioned medium after 6 hrs by luciferase reporter gene assay. The assay is classed as cell-based. The settings on record: Homo sapiens. A digest of the protocol:
(§1)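 HEK293T cells in DMEM with 10% heat-inactivated FBS, 37°C, 5% CO2. Cells in 24-well plates were transfected with 250 ng plasmid per well (20 ng TOPFlash, 25 ng EGFP-C1, LacZ filler). 18 h later they were treated in Wnt3a CM or control CM for 6 h. Lysate GFP fluorescence was read first, then luciferase luminescence.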
A general note: In a reporter assay the amount or activity of a reporter protein is the signal.

Assay [2] deals with HEK293. The experiment in a line: Activation of Wnt/beta-catenin signaling pathway (unknown origin) expressed in HEK293 cells harboring pEGFP-C1/TOP Flash/LacZ at 5 to 20 uM in Wnt3a conditioned medium after 6 hrs by luciferase reporter gene assay. The assay is classed as cell-based. The settings on record: Homo sapiens. The method in brief:
as §1

Assay [3] has as its system HEK293. Nature of the assay: Activation of Wnt/beta-catenin signaling pathway (unknown origin) expressed in HEK293 cells harboring pEGFP-C1/TOP Flash/LacZ in Wnt3a conditioned medium assessed as increase in DKK1 gene expression at 0.5 to 5 uM after 6 hrs by luciferase reporter gene assay. The assay is classed as cell-based. The note with it: Homo sapiens. A digest of the protocol: (§2)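 HEK293T cells were treated with compound plus control or Wnt3a CM for 6 h. Total RNA was extracted with TRIzol and reverse-transcribed with oligo(dT) priming. Transcripts were quantified by PCR with target primers (DKK1 given) and GAPDH primers as reference.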

In assay [4] the test system is HEK293. The experiment in a line: Activation of Wnt/beta-catenin signaling pathway (unknown origin) expressed in HEK293 cells harboring pEGFP-C1/TOP Flash/LacZ in Wnt3a conditioned medium assessed as increase in AXIN2 gene expression at 0.5 to 5 uM after 6 hrs by luciferase reporter gene assay. The assay is classed as cell-based. The note with it: Homo sapiens. The method in brief: as §2

Calls of active or inactive are those of the source. The calls are words filed in the database; no cut-off is given here.

Chain of Axin-1 (Mus musculus) (O35625 whole entry, the tested form may be a part): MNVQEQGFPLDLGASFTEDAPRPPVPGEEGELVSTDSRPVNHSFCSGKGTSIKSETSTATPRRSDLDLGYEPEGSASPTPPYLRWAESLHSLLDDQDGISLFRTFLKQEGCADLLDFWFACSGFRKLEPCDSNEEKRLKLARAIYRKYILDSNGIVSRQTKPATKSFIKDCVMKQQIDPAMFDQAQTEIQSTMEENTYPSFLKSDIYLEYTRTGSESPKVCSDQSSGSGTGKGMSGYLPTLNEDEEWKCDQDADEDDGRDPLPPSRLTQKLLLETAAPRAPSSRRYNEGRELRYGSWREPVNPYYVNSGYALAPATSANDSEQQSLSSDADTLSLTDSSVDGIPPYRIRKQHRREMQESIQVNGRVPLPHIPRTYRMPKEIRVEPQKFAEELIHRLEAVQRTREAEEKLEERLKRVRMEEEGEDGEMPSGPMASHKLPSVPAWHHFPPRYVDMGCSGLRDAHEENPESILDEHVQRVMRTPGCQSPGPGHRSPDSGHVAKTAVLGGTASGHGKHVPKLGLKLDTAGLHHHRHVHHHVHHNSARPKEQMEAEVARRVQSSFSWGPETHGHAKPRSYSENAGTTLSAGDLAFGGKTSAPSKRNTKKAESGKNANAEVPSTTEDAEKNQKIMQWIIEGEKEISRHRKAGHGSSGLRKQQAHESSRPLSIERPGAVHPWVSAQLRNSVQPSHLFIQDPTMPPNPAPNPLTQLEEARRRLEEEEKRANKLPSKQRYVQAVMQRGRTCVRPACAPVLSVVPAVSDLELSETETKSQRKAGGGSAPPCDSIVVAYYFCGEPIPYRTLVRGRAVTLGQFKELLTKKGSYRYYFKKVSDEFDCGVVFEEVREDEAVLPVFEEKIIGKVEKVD

`CCN1Cc2cc(OCc3cccnc3)c(OCc3cccnc3)cc2-c2cccc(C)c21`: the inhibition entry at Axin-1 (Mus musculus) was “Active”. The same compound registered a CD with HEK293 [1] of 5 µM.
In the assay on HEK293 [1], `CCN1Cc2cc(OC)c(OC)cc2-c2cccc(C)c21` came in with a CD of 5 µM. The outcome with HEK293 [2] was Active.
Take `CCN1Cc2cc(OC)ccc2-c2cccc(C)c21`: at Axin-1 (Mus musculus), the inhibition result was “Active”. In the assay with HEK293 [2], the outcome was Active.
The compound `CCN1Cc2cc(OCc3cccnc3)ccc2-c2cccc(C)c21` showed a CD with HEK293 [1] of 1.5 µM.
`CCN1Cc2cc(OCc3cc(C)nn3C)ccc2-c2cccc(C)c21`: on Axin-1 (Mus musculus), the inhibition result is “Active”. Also, in the assay on HEK293 [1], the CD was 0.5 µM.
As to `CCN1Cc2cc(OCc3cc(C)n(C)n3)ccc2-c2cccc(C)c21`, the inhibition entry on Axin-1 (Mus musculus) was “Active”. In addition, in the assay on HEK293 [1], the CD stood at 3 µM. The outcome in the assay on HEK293 [3] and with HEK293 [4] was Active.
For `COc1ccc2c(c1)CN(C)c1c(C)cccc1-2`, on Axin-1 (Mus musculus), the inhibition entry was “Active”.
As to `c1ccc(OCc2cccnc2)cc1`, in the assay with HEK293 [2], the outcome was Active.
Regarding `CCN1Cc2cc(OCc3cc(C)nn3C)c(OCc3cc(C)nn3C)cc2-c2cccc(C)c21`, on Axin-1 (Mus musculus), the inhibition result is “Active”. In the assay with HEK293 [1], this compound returned a CD of 0.15 µM. Also, the outcome in the assay on HEK293 [3] and with HEK293 [4] was Active.
For the compound `Cc1cc(COc2ccccc2)nn1C`, the result with HEK293 [2] was Active.
Same read-out and setting: for `Cc1cc(COc2ccccc2)n(C)n1` the value was “Active”.
